The species named for one assay is Rattus norvegicus. The assay can be described thus: Partial agonist activity at central benzodiazepine receptor in Sprague-Dawley rat cerebrocortical synaptoneurosomes assessed as increase in GABA-induced [36]chloride ion flow after 10 seconds by beta liquid scintillation counting. Format: functional. The procedure, abridged: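 Cerebral cortex from male Sprague-Dawley rats was homogenised and filtered, and synaptoneurosomes were washed in HEPES pH 7 buffer (145 mM NaCl, 5 mM KCl, 5 mM MgCl2, 1 mM CaCl2, 10 mM glucose). Aliquots of 1.5–2 mg protein were preincubated 10 min at 30 C. Drug was added with 0.2 μCi 36Cl−, uptake was stopped at 10 s, and filter-bound radioactivity was counted by scintillation.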

In assay [1] the target is GABA-A receptor; alpha-1/beta-2/gamma-2 (Homo sapiens) (UniProt P14867+P47870+P18507). The assay can be described thus: Modulation of human recombinant GABA-A alpha1beta2gamma2L receptor expressed in Xenopus laevis oocytes assessed as effect on GABA-induced chloride current at 1 uM incubated 60 seconds before addition of GABA measured after 30 seconds at holding potential -70 mV by two-microelectrode voltage clamp technique relative to control. The format is cell-based. Particulars: Oocyte.

Assay [2] deals with Oocyte. The experiment in a line: Modulation of human recombinant GABA-A alpha5beta2gamma2L receptor expressed in Xenopus laevis oocytes assessed as effect on GABA-induced chloride current at 10 uM incubated 60 seconds before addition of GABA measured after 30 seconds at holding potential -70 mV by two-microelectrode voltage clamp technique relative to control. The format is cell-based.

In assay [3] the test system is Oocyte. The assay can be described thus: Antagonist at human recombinant GABA-A alpha5beta2gamma2L receptor expressed in Xenopus laevis oocytes assessed as blockade of diazepam-induced potentiation of GABA-induced chloride current at 10 uM incubated 60 seconds before addition of GABA measured after 30 seconds at holding potential -70 mV by two-microelectrode voltage clamp technique. Format: functional, cell-based. In a few lines:
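Oocytes expressing human α1β2γ2L, α2β1γ2L or α5β2γ2L receptors were clamped at −70 mV. Compound at 10 μM was tested against the enhancement of the GABA EC10 response by 1.0 μM diazepam, with 60 s preapplication and 30 s coapplication. The response was expressed as percent potentiation, from 2–3 oocytes.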

The target of assay [4] is T1, GABA-A receptor; alpha-5/beta-3/gamma-2 (Homo sapiens, UniProt P18507+P28472+P31644).
T1 sequence (P18507 whole entry): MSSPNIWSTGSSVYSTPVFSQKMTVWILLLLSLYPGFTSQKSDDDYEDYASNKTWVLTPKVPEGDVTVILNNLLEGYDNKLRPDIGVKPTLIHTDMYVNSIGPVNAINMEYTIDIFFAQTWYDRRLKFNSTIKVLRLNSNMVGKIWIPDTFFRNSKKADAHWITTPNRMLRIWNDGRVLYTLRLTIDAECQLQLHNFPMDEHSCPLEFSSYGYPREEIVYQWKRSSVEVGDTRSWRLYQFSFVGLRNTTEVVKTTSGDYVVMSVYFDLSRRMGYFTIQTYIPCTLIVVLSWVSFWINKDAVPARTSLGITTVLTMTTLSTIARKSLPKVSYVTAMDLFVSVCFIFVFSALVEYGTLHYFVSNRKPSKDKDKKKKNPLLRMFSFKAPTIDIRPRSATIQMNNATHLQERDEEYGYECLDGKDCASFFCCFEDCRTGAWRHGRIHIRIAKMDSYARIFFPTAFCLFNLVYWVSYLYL
T1 sequence (P28472 whole entry): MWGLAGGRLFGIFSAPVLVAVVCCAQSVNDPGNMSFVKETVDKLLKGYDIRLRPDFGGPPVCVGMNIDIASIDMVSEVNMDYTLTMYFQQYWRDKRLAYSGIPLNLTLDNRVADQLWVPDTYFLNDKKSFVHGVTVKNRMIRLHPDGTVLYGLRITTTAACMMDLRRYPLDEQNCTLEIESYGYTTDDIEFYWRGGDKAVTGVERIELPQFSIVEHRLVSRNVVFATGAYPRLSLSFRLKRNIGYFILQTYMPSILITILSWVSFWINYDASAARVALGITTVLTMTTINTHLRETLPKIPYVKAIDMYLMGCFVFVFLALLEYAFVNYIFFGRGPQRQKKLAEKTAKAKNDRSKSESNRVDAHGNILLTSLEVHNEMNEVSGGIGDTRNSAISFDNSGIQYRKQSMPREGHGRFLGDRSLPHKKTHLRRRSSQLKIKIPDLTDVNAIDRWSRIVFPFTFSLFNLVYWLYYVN
T1 sequence (P31644 whole entry): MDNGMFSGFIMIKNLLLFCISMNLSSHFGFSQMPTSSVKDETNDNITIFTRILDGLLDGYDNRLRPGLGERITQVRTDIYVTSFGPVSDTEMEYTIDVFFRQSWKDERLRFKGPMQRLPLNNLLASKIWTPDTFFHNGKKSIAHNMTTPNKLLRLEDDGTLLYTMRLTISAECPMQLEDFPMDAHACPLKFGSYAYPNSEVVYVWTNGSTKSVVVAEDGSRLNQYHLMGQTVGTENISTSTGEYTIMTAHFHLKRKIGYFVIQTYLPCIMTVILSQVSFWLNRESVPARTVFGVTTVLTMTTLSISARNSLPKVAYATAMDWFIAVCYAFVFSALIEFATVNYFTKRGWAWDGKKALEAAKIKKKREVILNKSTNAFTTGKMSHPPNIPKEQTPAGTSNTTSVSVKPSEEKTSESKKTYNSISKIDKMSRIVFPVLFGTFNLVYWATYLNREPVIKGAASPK
The experiment in a line: Displacement of [3H]flumazenil from human recombinant GABA-A alpha5beta3gamma2L receptor in HEK293 cells. Format: cell-based. The procedure, abridged: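 Membranes came from stably transfected HEK293 lines expressing α2β2γ2 or α5β3γ2, grown in MEM/EBSS with 10% FCS at 37 C, and were resuspended in 10 mM potassium phosphate pH 7.4 with 100 mM KCl. […] At least six concentrations were tested, DMSO ≤1%. Ki was obtained by Cheng–Prusoff from n = 3 experiments run in triplicate.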
(Displacement assays read how much labelled ligand stays bound in the presence of the test substance.)

In assay [5] the test system is Mus musculus. The assay can be described thus: Anxiolytic effect in mouse assessed as increase in time spent in light compartment at 1 mg/kg, po by light/dark box test. Format: functional, organism-based. The arrangement: dose 1 mg/kg. In a few lines: (§1)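 Male mice were used. Compound was given orally as a suspension in 1% CMC; diazepam was given ip in saline; volume 10 mL/kg. Each mouse was placed in the lit side of a two-compartment light/dark box and observed for 5 min, scoring time in the light and transfers. Groups were compared by ANOVA with Fisher PLSD.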

The test system of assay [6] is Mus musculus. The assay can be described thus: Anxiolytic effect in mouse assessed as increase in time spent in light compartment at 10 mg/kg, po by light/dark box test. The arrangement: dose 10 mg/kg. Format: functional, organism-based. In a few lines:
as §1

Assay [7] relates to Mus musculus. The experiment in a line: […] activity in mouse assessed as effect on explorative activity measuring number of inspections at 10 mg/kg, po after 5 mins by hole-board test relative to CMC-treated control. Format: functional, organism-based. More on the design: dose 10 mg/kg. In a few lines:
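Mice dosed orally in 1% CMC were placed singly on a 16-hole board for 5 min. Photocells counted plane movements (spontaneous motility) and hole explorations. Groups of 12–15 mice were compared with CMC controls.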

Assay [8] concerns Mus musculus. The assay can be described thus: Antiamnesic activity against scopolamine-induced amnesic effect in mouse assessed as increase in retention latency period at 3 mg/kg, po by passive avoidance test. More on the design: dose 3 mg/kg. The format is functional, organism-based. In a few lines: (§2)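 In a mouse passive-avoidance test, oral doses in 1% CMC were tested against amnesia induced by 1.5 mg/kg scopolamine ip. Retention latency was scored and compared with controls by ANOVA.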

Assay [9] relates to Mus musculus. The experiment in a line: Antiamnesic activity against scopolamine-induced amnesic effect in mouse at 10 mg/kg, po by passive avoidance test. The format is functional, organism-based. The arrangement: dose 10 mg/kg. In a few lines:
as §2

The source of these data is ChEMBL document CHEMBL2169854, “New insight into the central benzodiazepine receptor-ligand interactions: design, synthesis, biological evaluation, and molecular modeling of 3-substituted 6-phenyl-4H-imidazo[1,5-a][1,4]benzodiazepines and related compounds” (J Med Chem, 2011).

The source made the active and inactive calls. The calls are words filed in the database; no cut-off is given here.

By Ki is commonly meant a measure of affinity in units of concentration, obtained from inhibition or displacement. Turning to `CCOC(=O)c1ncn2c1CN=C(c1ccc(C)cc1)c1ccccc1-2`, the outcome in the assay listed under Rattus norvegicus and in the assay on Oocyte [3] was Active. Also, the Activity in assay [1] is 8%; in the assay on Oocyte [2], -22%. For the same compound, the Ki in assay [4] was 908 nM.
For the compound `CCOC(=O)c1ncn2c1CN=C(c1ccc(F)cc1)c1cc(F)ccc1-2`, the result with Mus musculus [5], with Mus musculus [6], in the assay with Mus musculus [8], in the assay on Mus musculus [9] and with Oocyte [3] was Active. In addition, the result with Mus musculus [7] was inactive. Further, the results for the Activity (in assay [1]; in the assay on Oocyte [2]) were -13% and -16%, respectively. In assay [4], the Ki was determined as 772 nM.
